Laboratory results reported in ChEMBL document CHEMBL3414539, “Quantum chemistry calculation-aided structural optimization of combretastatin A-4-like tubulin polymerization inhibitors: improved stability and biological activity” (J Med Chem, 2015).

How the values were obtained:
[1] = tested on: HT-29; assay: Growth inhibition of human HT-29 cells by MTT assay; format: functional, cell-based
How it was run: (§1)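 MTT assay in SKOV3 ovarian and HT-29 colon carcinoma cells, absorbance read at 570 nm. Triplicate wells in at least three independent assays; average IC50 reported.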

[2] = tested on: SK-OV-3; assay: Growth inhibition of human SKOV3 cells by MTT assay; format: functional, cell-based; how it was run: as §1
[3] = target: Tubulin (Bos taurus, UniProt Q6B856+Q862L2+Q862F3); assay: Inhibition of bovine brain tubulin polymerization incubated for 60 mins by microplate reader based turbidimetry
[4] = Stability assessed as cis-trans isomerization equilibrium at 1.5 x 10^-2 M under natural light conditions after 7 days by LC-HRMS method; format: physicochemical; conditions: 168 h, 15000 µM
[5] = Stability assessed as cis-trans isomerization equilibrium by mesuring remaining compound level at 1.5 x 10^-2 M exposed to UV-visible light irradiation after 22 hrs by LC-HRMS method; format: physicochemical; conditions: read-out: Stability
[6] = Stability assessed as cis-trans isomerization equilibrium by mesuring remaining compound level at 1.5 x 10^-2 M exposed to UV-visible light irradiation after 1.5 hrs by LC-HRMS method; format: physicochemical; conditions: read-out: Stability
[7] = tested on: HT-29; assay: Antitumor activity against human HT-29 cells xenografted in BALB/c mouse assessed as reduction in tumor volume at 50 mg/kg, ip administered once daily for 18 days; format: functional; conditions: route intraperitoneal
How it was run: (§2)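 Female BALB/c nude mice (18–20 g) bearing HT-29 xenografts of around 100 mm³, randomized into six animals/treatment and twelve controls. Drug or vehicle given ip once a day for 18 days. Tumor volume and body weight recorded on d0 and d18. T/C (%) derived from relative tumor volume (Vt/Vo). Body weight change given as mean in g.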

[8] = tested on: HT-29; assay: Antitumor activity against human HT-29 cells xenografted in BALB/c mouse assessed as reduction in tumor volume at 150 mg/kg, ip administered once daily for 18 days; format: functional; conditions: route intraperitoneal; how it was run: as §2
[9] = tested on: Mus musculus; assay: Toxicity in human HT-29 cells xenografted BALB/c mouse assessed as change in body weight at 150 mg/kg, ip administered once daily for 18 days (reference value: 2.5 g); format: organism-based; design: dose 150 mg/kg, route intraperitoneal; conditions: in vivo, 432 h; how it was run: as §2
[10] = tested on: Mus musculus; assay: Toxicity in human HT-29 cells xenografted BALB/c mouse assessed as change in body weight at 50 mg/kg, ip administered once daily for 18 days (reference value: 2.5 g); format: organism-based; design: dose 50 mg/kg, route intraperitoneal; conditions: in vivo, 432 h
[11] = tested on: HT-29; assay: Antitumor activity against human HT-29 cells xenografted in BALB/c mouse assessed as reduction in tumor volume at 50 and 150 mg/kg, ip administered once daily and measured on day 18; format: functional, organism-based; design: dose 150 mg/kg; how it was run: as §2

Compound	IC50 [1] [nM]	IC50 [2] [nM]	IC50 [3] [nM]	remaining at 1.5 h, 15000 µM [6] [%]	further results
COc1ccc(/C=C2\c3cc(OC)c(OC)c(OC)c3CC[C@@H]2O)cc1N	160	740	–	–	–
COc1ccc(/C=C2\c3cc(OC)c(OC)c(OC)c3CC[C@H]2O)cc1	2600	3780	> 10000	99.1	Stability [4]: Stable; remaining at 22 h, 15000 µM [5]: 93%
COc1ccc(/C=C2\c3cc(OC)c(OC)c(OC)c3CC[C@@H]2O)cc1	2460	7030	> 10000	99.4	Stability [4]: Stable; remaining at 22 h, 15000 µM [5]: 92.6%
COc1ccc(/C=C2\c3cc(OC)c(OC)c(OC)c3CC[C@H]2O)cc1C#N	200	600	–	–	–
COc1ccc(/C=C2\c3cc(OC)c(OC)c(OC)c3CC[C@@H]2O)cc1C	2560	730	–	–	–
COc1ccc(/C=C2\c3cc(OC)c(OC)c(OC)c3CC[C@@H]2O)cc1[N+](=O)[O-]	1590	4640	–	–	–
COc1ccc(/C=C2\c3cc(OC)c(OC)c(OC)c3CC[C@H]2O)cc1C	3970	1340	–	–	–
COc1ccc2c(c1)CC[C@H](O)/C2=C/c1cc(OC)c(OC)c(OC)c1	1	1	410	98.9	T/C [7]: 61%; T/C [8]: 37%; Activity [9]: 1.8 g; Activity [10]: 2.3 g; Stability [4]: Stable; inhibition [11]: Dose-dependent effect; remaining at 22 h, 15000 µM [5]: 90.2%
COc1ccc2c(c1)CC[C@@H](O)/C2=C/c1cc(OC)c(OC)c(OC)c1	900	2020	> 10000	99.2	Stability [4]: Stable; remaining at 22 h, 15000 µM [5]: 92%
COc1ccc(/C=C2\c3cc(OC)c(OC)c(OC)c3CC[C@H]2O)cc1O	790	1590	–	–	–
COc1ccc2c(c1)CCC(=O)/C2=C/c1cc(OC)c(OC)c(OC)c1	130	2	3930	52.8	–
COc1ccc(/C=C2\c3cc(OC)c(OC)c(OC)c3CC[C@H]2O)cc1[N+](=O)[O-]	> 10000	> 10000	–	–	–
COc1ccc(/C=C2\c3cc(OC)c(OC)c(OC)c3CC[C@H]2O)cc1N	910	1870	–	–	–
COc1ccc(/C=C2\c3cc(OC)c(OC)c(OC)c3CC[C@H]2O)cc1F	220	720	–	–	–
COc1ccc(/C=C2\c3cc(OC)c(OC)c(OC)c3CC[C@@H]2O)cc1C(N)=O	550	1440	–	–	–
COc1ccc(/C=C\c2cc(OC)c(OC)c(OC)c2)cc1O [COMBRETASTATIN A4]	1	1	–	99.1	T/C [7]: 52%; Activity [10]: 1.7 g; Stability [4]: Stable; remaining at 22 h, 15000 µM [5]: 84%
COc1ccc(/C=C2\c3cc(OC)c(OC)c(OC)c3CC[C@@H]2O)cc1O	260	1060	–	–	–
COc1ccc(/C=C2\c3cc(OC)c(OC)c(OC)c3CC[C@H]2O)cc1C(N)=O	550	1920	–	–	–
COc1ccc(/C=C2\c3cc(OC)c(OC)c(OC)c3CC[C@@H]2O)cc1F	3	1	5700	–	–
COc1ccc(/C=C2\c3cc(OC)c(OC)c(OC)c3CC[C@@H]2O)cc1C#N	5	20	–	–	–
